From ChEMBL document CHEMBL1932986, “Synthesis and in vitro antimycobacterial activity of compounds derived from (R)- and (S)-2-amino-1-butanol - The crucial role of the configuration” (Eur J Med Chem, 2012) come the findings set out here.

Series [1] relates to Mycobacterium tuberculosis. The series can be described thus: Ratio of ethambutol dihydrochloride MIC to compound MIC for Mycobacterium tuberculosis H37Rv. The class given is functional.
The subject of series [2] is HEK-293T. The series can be described thus: Cytotoxicity against human HEK293T cells after 72 hrs by MTT assay. The class given is cell-based. The procedure, abridged:
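293T cells in RPMI-1640 with 10% heat-inactivated FCS and 2 mM L-glutamine, 37 °C, 5% CO2. Cells seeded at 3.5 × 10⁵ cells/ml, grown 24 h, then exposed 72 h to DMSO-diluted compounds (final solvent ≤0.5%), ≥8 wells per concentration. MTT added 4 h, formazan dissolved in 5% HCOOH/2-propanol, absorbance read at 580 nm. IC50 obtained by sigmoidal nonlinear regression against untreated control.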
Background: Tetrazolium assays rely on reduction of a dye to a coloured formazan, in cell work by metabolically active cells.

Series [3] deals with Bacillus subtilis. Put plainly: Antibacterial activity against Bacillus subtilis ATCC 6633 at 50 mg/ml after 24 hrs by agar diffusion test. The class given is functional. The conditions noted are these: for zone of inhibition at 50000 µg/mL: ATCC 6633, 24 h, read-out: DIZ. The procedure, abridged: (§1)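 Agar diffusion: wells in agar filled with […] DMSO solution of compound at various concentrations; diameter of clear zone around application point measured. Bacteria grown 24 h at 37 °C on nutrient agar. Compounds first screened at 50 mg/ml; those active then tested at lower concentrations. Bracketed value = lowest concentration (mg/ml) giving zone >11 mm, reported only if activity retained at ≤1.25 mg/ml.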
For orientation: A growth-free zone around the sample is the usual read-out of agar diffusion tests.

Series [4] deals with Bacillus mycoides. Put plainly: Antibacterial activity against Bacillus mycoides DSMZ 274 at 50 mg/ml after 24 hrs by agar diffusion test. The class given is functional. The following applies: for zone of inhibition at 50000 µg/mL: DSMZ 274, 24 h, read-out: DIZ. The procedure, abridged: as §1
The test system of series [5] is Escherichia coli. Put plainly: Antibacterial activity against Escherichia coli ATCC 8739 at 50 mg/ml after 24 hrs by agar diffusion test. The class given is functional. The procedure, abridged:
as §1

The subject of series [6] is Mycobacterium tuberculosis. The series can be described thus: Antimycobacterial activity against Mycobacterium tuberculosis H37Rv after 45 days. The class given is functional. The procedure, abridged: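 Canetti proportion method. Compound in DMSO is added to Löwenstein–Jensen egg medium before coagulation (30 min, 85 °C), tested at three levels plus a lower one where needed. Tubes are inoculated with H37Rv at 10⁵ cells/ml and incubated 45 days at 37 °C. Colony counts versus drug-free control give percentage inhibition.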

For series [7], the system named is Staphylococcus aureus. Put plainly: Antibacterial activity against Staphylococcus aureus NRRL B 313 at 50 mg/ml after 24 hrs by agar diffusion test. The class given is functional. The conditions noted are these: for zone of inhibition at 50000 µg/mL: NRRL B 313, 24 h, read-out: DIZ. The procedure, abridged: (§2)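 Agar diffusion: bacteria grown 24 h at 37 °C on nutrient agar. Wells in the agar are filled with […] of compound solution in DMSO at various concentrations. The diameter of the clear zone around the application point is measured. Bracketed values give the lowest concentration (mg/ml) that produces a zone >11 mm. A first screen is run at 50 mg/ml.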

The test system of series [8] is Acinetobacter johnsonii. The series can be described thus: Antibacterial activity against Acinetobacter johnsonii ATCC 17909 at 50 mg/ml after 24 hrs by agar diffusion test. The class given is functional. The method in brief:
as §1

Series [9] can be described thus: Solubility of the compound in deionized water. The class given is physicochemical.
The subject of series [10] is Priestia megaterium. The series can be described thus: Antibacterial activity against Bacillus megaterium NRRL 1353895 at 50 mg/ml after 24 hrs by agar diffusion test. The class given is functional. The method in brief: as §1
Series [11] in a line: Selectivity index, ratio of IC50 for human HEK293T cells to MIC for Mycobacterium tuberculosis H37Rv. The class given is functional, HEK-293T.
For series [12], the system named is Candida tropicalis. The series can be described thus: Antifungal activity against Candida tropicalis ATCC 20336 at 50 mg/ml after 72 hrs by agar diffusion test. The class given is functional. The following applies: for zone of inhibition at 50000 µg/mL: ATCC 20336, 72 h, read-out: DIZ. The method in brief: (§3)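 Agar diffusion: yeasts grown on yeast peptone dextrose agar and fungi on potato dextrose agar. Wells are filled with […] of compound solution in DMSO at various concentrations, and the clear-zone diameter is measured. Bracketed values give the lowest concentration (mg/ml) that produces a zone >11 mm. A first screen is run at 50 mg/ml.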

Series [13] has as its system Saccharomyces cerevisiae. Put plainly: Antifungal activity against Saccharomyces cerevisiae ATCC 9763 at 50 mg/ml after 72 hrs by agar diffusion test. The class given is functional. The conditions noted are these: for zone of inhibition at 50000 µg/mL: ATCC 9763, 72 h, read-out: DIZ. The procedure, abridged:
as §3

The test system of series [14] is Penicillium chrysogenum. Put plainly: Antifungal activity against Penicillium chrysogenum CECT 2802 at 50 mg/ml after 72 hrs by agar diffusion test. The class given is functional. The procedure, abridged: as §3
The test system of series [15] is Micrococcus luteus. Put plainly: Antibacterial activity against Micrococcus luteus ATCC 9631 at 50 mg/ml after 24 hrs by agar diffusion test. The class given is functional. The procedure, abridged:
as §1

The subject of series [16] is Bacillus cereus. Put plainly: Antibacterial activity against Bacillus cereus ATCC 11778 at 50 mg/ml after 24 hrs by agar diffusion test. The class given is functional. The conditions noted are these: for zone of inhibition at 50000 µg/mL: ATCC 11778, 24 h, read-out: DIZ. The method in brief:
as §1

For series [17], the system named is Bacillus. Put plainly: Antibacterial activity against Bacillus idosus B 241 at 50 mg/ml after 24 hrs by agar diffusion test. The class given is functional. The method in brief: as §1
The subject of series [18] is Micrococcus luteus. Put plainly: Antibacterial activity against Sarcina lutea ATCC 9341 at 50 mg/ml after 24 hrs by agar diffusion test. The class given is functional. The procedure, abridged:
as §2

Each structure is given as a SMILES string. pIC50: −log10 of the molar value. ≈ marks a conversion by molar mass, not a printed value. Calls of active or inactive are those of the source. No cut-off for these calls is given here. Bounds are passed on as bounds.

For the compound `CC(C)=CCC/C(C)=C/CNCCNC1C2CC3CC(C2)CC1C3` (configuration not stated) [SQ109], the Ratio in series [1] is given as 35.
A word on the pIC50: it is −log10 of the IC50, conventionally taken in molar units. Lower therefore signals a large IC50. The term MIC denotes the lowest concentration that inhibits growth of the organism. A high value points to weaker potency. A word on the solubility: it is how much of the substance goes into solution per volume. A higher solubility goes with much dissolved substance. As for `CC[C@H](COC(C)=O)NC(c1ccccc1)(c1ccccc1)c1ccccc1`, the pIC50 in series [2] is 3.94. Besides, the zone of inhibition at 50000 µg/mL in [3] stood at 13 mm. Besides, the “diameter of the inhibition zone (DIZ)” value in [4], in [5], in series [7], in [8], in series [10] and in series [12] was “inactive” throughout. The “diameter of the inhibition zone (DIZ)” value in series [13], in series [14], in series [15], in [16], in series [17] and in series [18] was “inactive” each time. This compound also came in with an MIC in series [6] of 13.4 µM (≈ 5 µg/mL). For the same compound, in series [9], the solubility was less than 1000 µg/mL. Also, in series [11], the “Selectivity Index” value is 8.5.
`CC[C@H](CO)N1Cc2ccccc2C1` gave a pIC50 in series [2] of 3.91. Further, the zone of inhibition at 50000 µg/mL came to 11 mm in series [3]; 23 mm in series [4]; 25 mm in series [5] (ATCC 8739, 24 h, read-out: DIZ); 25 mm in [7]; 21 mm in [12]; 16 mm in series [13]. Moreover, the zone of inhibition at 50000 µg/mL in series [14] (CECT 2802, 72 h, read-out: DIZ) came to 10 mm; in series [16] it was 25 mm; in [17] (B 241, 24 h, read-out: DIZ), 20 mm. In addition, it took 10.5 µM (≈ 2 µg/mL) to inhibit growth in series [6] (MIC). In series [9], this compound gave a solubility of less than 1000 µg/mL. In addition, the “Selectivity Index” value in series [11] was found to be 11.7.
With `CC[C@H](CO)NC(=O)/C=C/c1ccccc1`, the pIC50 in [2] was 3.68. The “diameter of the inhibition zone (DIZ)” value in series [3], in [5], in series [8], in [15] and in [17] was “inactive” in each case. In addition, the zone of inhibition at 50000 µg/mL in [4] turned out to be 12 mm; in series [7], 12 mm; in series [10] (NRRL 1353895, 24 h, read-out: DIZ) it was 12 mm; in [12] it was 11 mm; in series [13], 13 mm; in series [16], 12 mm. In addition, the zone of inhibition at 50000 µg/mL in [18] (ATCC 9341, 24 h, read-out: DIZ) worked out at 15 mm. Further, it took 9.12 µM (≈ 2 µg/mL) to inhibit growth in series [6] (MIC). The compound also had a solubility in series [9] of less than 1000 µg/mL. For the same compound, the “Selectivity Index” value in series [11] was found to be 23.1.
In [6], `CC[C@@H](CO)NC(=O)c1ccccc1O` registered an MIC greater than 23.9 µM. In addition, the Ratio in series [1] came to 2.
In [6], `CC[C@@H](CO)N1Cc2ccccc2C1=O` displayed an MIC greater than 31.2 µM. Moreover, the Ratio in series [1] turned out to be 2.
In series [6], `CC[C@@H](CO)NP(=O)(c1ccccc1)c1ccccc1` registered an MIC greater than 17.3 µM. In addition, in [1], the Ratio came to 2.
In turn, `CC[C@@H](CO)NC(=O)c1ccccc1C(=O)N[C@@H](CC)CO` displayed an MIC in series [6] greater than 16.2 µM. For the same compound, the Ratio in [1] came out at 2.
The like results for `CC[C@@H](CO)NC(=O)/C=C/c1ccccc1` were, in that order, greater than 22.8 µM and 2.
`CC[C@@H](CO)NCCN[C@@H](CC)CO.Cl.Cl` [ETHAMBUTOL HYDROCHLORIDE]: the MIC in series [6] stood at 7.22 µM. For the same compound, the solubility in series [9] amounted to 100000 µg/mL.
In series [2], `CC[C@H](CO)Nc1ccc2c3c(cccc13)C(=O)N([C@H](CC)CO)C2=O` showed a pIC50 of 4.33. For the same compound, the “diameter of the inhibition zone (DIZ)” value in series [3], in [4], in series [7], in series [8], in series [10] and in series [13] was “inactive” in each case. Moreover, the “diameter of the inhibition zone (DIZ)” value in series [14], in series [16], in series [17] and in series [18] was “inactive” each time. In series [6], this compound showed an MIC of 14 µM (≈ 5 µg/mL). The same compound yielded a solubility in [9] of less than 1000 µg/mL. Further, the “Selectivity Index” value in series [11] amounted to 3.4.
For `CC[C@H](CO)NC(=O)c1ccc2ccccc2c1`, the “diameter of the inhibition zone (DIZ)” value in series [3], in series [4], in series [5], in series [7], in [8] and in series [10] was “inactive” throughout. In addition, the “diameter of the inhibition zone (DIZ)” value in series [12], in series [13], in series [14], in series [15], in series [16] and in series [17] was “inactive” each time. The “diameter of the inhibition zone (DIZ)” value in [18] was “inactive”. The same compound returned an MIC in [6] greater than 20.6 µM.
For the compound `CC[C@H](CO)NCc1ccc(CN[C@H](CC)CO)cc1`, the zone of inhibition at 50000 µg/mL in [3] worked out at 10 mm. In addition, the “diameter of the inhibition zone (DIZ)” value in series [4], in series [5], in [7], in series [8], in series [10] and in series [12] was “inactive” throughout. Further, the “diameter of the inhibition zone (DIZ)” value in [13], in series [14], in series [15], in [16], in [17] and in series [18] was “inactive” in each case. This compound also displayed a minimal inhibitory concentration (MIC) in series [6] of 17.8 µM (≈ 5 µg/mL).
Regarding `CC[C@H](CO)NC(=O)c1ccncc1`, the “diameter of the inhibition zone (DIZ)” value in series [3], in series [4], in series [5], in series [7], in series [8] and in series [10] was “inactive” in each case. The “diameter of the inhibition zone (DIZ)” value in series [12], in [13], in series [14], in series [15], in series [16] and in series [17] was “inactive” each time. For the same compound, the “diameter of the inhibition zone (DIZ)” value in [18] was “inactive”. This compound came in with an MIC in [6] greater than 25.7 µM.
Compound `CCNC(=O)N[C@@H](CC)CO` yielded a minimal inhibitory concentration (MIC) in series [6] greater than 24.4 µM. Also, the Ratio in [1] was 2.
